Assay results reported in ChEMBL document CHEMBL1157809, “Bioactive norditerpenoids from the soft coral Sinularia gyrosa” (Bioorg Med Chem, 2010).
In brackets after ≈: the same amount, converted by molar mass. Activity calls are given as the source filed them. The calls are words filed in the database; no cut-off is given here.

Legend:
[1] = test system: A549; assay: Cytotoxicity against human A549 cells by MTT assay; format: functional; conditions: read-out: ED50 (the source's name)
How it was run: (§1)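 Modified MTT colorimetric assay on P-388 mouse lymphocytic leukemia, HT-29 and A549 tumor cells; read-out ED50. Mithramycin as positive control.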

[2] = test system: RAW264.7; assay: Antiinflammatory activity in mouse RAW264.7 cells assessed as inhibition of LPS-induced COX2 expression at 10 uM by immunoblot analysis; format: functional
How it was run: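 Murine RAW 264.7 macrophages cultured in DMEM with 10% heat-inactivated FBS at 37 °C, 5% CO2. Cells were stimulated with LPS with or without compound. COX-2 protein was measured by immunoblot, with β-actin as housekeeping reference, and expressed as % of LPS-stimulated control cells. Statistics: one-way ANOVA, Student–Newman–Keuls post hoc test, P<0.05.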

[3] = test system: P388; assay: Cytotoxicity against mouse P388 cells by MTT assay; format: functional; conditions: read-out: ED50 (the source's name); how it was run: as §1
[4] = test system: Human betaherpesvirus 5; assay: Antiviral activity against HCMV infected in HEL cells assessed as inhibition of virus-induced cytopathic effect after 7 days; format: functional, organism-based; conditions: Human betaherpesvirus 5, HEL, 168 h; for EC50: read-out: ED50 (the source's name)
How it was run: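 Confluent human embryonic lung (HEL) cells preincubated 1 h with or without various compound concentrations, then infected with HCMV at 1000 pfu per well. IC50 taken as concentration reducing virus-induced cytopathic effect by 50% after seven days versus untreated control.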

[5] = test system: RAW264.7; assay: Antiinflammatory activity in mouse RAW264.7 cells assessed as inhibition of LPS-induced iNOS expression at 10 uM by immunoblot analysis
[6] = test system: HT-29; assay: Cytotoxicity against human HT-29 cells by MTT assay; format: functional; conditions: read-out: ED50 (the source's name); how it was run: as §1

SMILES | EC50 [1] | Activity [2] | EC50 [3] | IC50 [4] | inhibition at 10 µM [5] | EC50 [6] | EC50 [4]
C=C(C)[C@H]1C/C=C2/C(=O)O[C@H](C[C@@]3(C)CC(=O)[C@@H](CC(=O)C1)O3)[C@H]2O | > 20 µg/mL | inactive | > 20 µg/mL | 1.9 µg/mL (≈ 5.45 µM) | 10.2% | > 20 µg/mL | –
C=C(C)[C@H]1CC[C@]23O[C@H]2[C@@H](C[C@@]2(C)CC(=O)[C@@H](CC(=O)C1)O2)OC3=O | > 20 µg/mL | inactive | > 20 µg/mL | – | 47.2% | > 20 µg/mL | > 50 µg/mL
C=C(C)[C@@H]1CC(=O)C[C@H]2O[C@](C)(CC2=O)C[C@H]2OC(=O)[C@@]3(O[C@H]23)[C@@H](O)C1 | > 20 µg/mL | inactive | > 20 µg/mL | – | 56.3% | > 20 µg/mL | > 50 µg/mL
C=C(C)[C@H]1C/C=C2/C(=O)O[C@H](C[C@@]3(C)CC(=O)[C@H](CC(=O)C1)O3)[C@H]2O | > 20 µg/mL | inactive | > 20 µg/mL | – | 17.4% | > 20 µg/mL | > 50 µg/mL
C=C(C)[C@H]1CCC2=C[C@@H](C[C@@]3(C)CC(=O)[C@H](CC(=O)C1)O3)OC2=O | > 20 µg/mL | – | > 20 µg/mL | – | – | > 20 µg/mL | > 50 µg/mL
C=C(C)[C@H]1C/C=C(/C(=O)OC)CC(=O)C[C@@]2(C)CC(=O)[C@H](CC(=O)C1)O2 | > 20 µg/mL | – | > 20 µg/mL | – | – | > 20 µg/mL | > 50 µg/mL
C=C(C)[C@@H]1CC(=O)C[C@]23O[C@]4(C)C[C@H]5OC(=O)[C@H]([C@H]5[C@H]4C2=O)[C@H]3C1 | > 20 µg/mL | – | > 20 µg/mL | – | – | > 20 µg/mL | > 50 µg/mL
C=C(C)[C@H]1CCC2=C[C@@H](C[C@@]3(C)CC(=O)[C@@H](CC(=O)C1)O3)OC2=O | > 20 µg/mL | – | > 20 µg/mL | – | – | > 20 µg/mL | > 50 µg/mL
C=C(C)[C@@H]1CC(=O)[C@H]2[C@H](C1)[C@@H]1C(=O)O[C@@H]3C[C@@]4(C)O[C@@H]2C(=O)[C@@H]4[C@H]13 | > 20 µg/mL | – | > 20 µg/mL | – | – | > 20 µg/mL | > 50 µg/mL
O=C(/C=C/c1ccc(O)c(O)c1)OCCc1ccccc1 [CAFFEIC ACID PHENETHYL ESTER] | – | – | – | – | 1.5% | – | –
C=C(C)[C@@H]1CC(=O)C[C@H]2O[C@](C)(CC2=O)C[C@@H](O)[C@@H]2O[C@]2(C(=O)OC)[C@@H](O)C1 [GYROSANIN A] | > 20 µg/mL | inactive | 3.6 µg/mL (≈ 9.08 µM) | – | 66.9% | > 20 µg/mL | > 50 µg/mL
C=C(C)[C@H]1C/C=C2/C(=O)O[C@H](C/C(C)=C/C(=O)[C@@H](O)CC(=O)C1)[C@H]2O [GYROSANOLIDE A] | > 20 µg/mL | inactive | > 20 µg/mL | – | 55.2% | > 20 µg/mL | > 50 µg/mL
C=C(C)[C@H]1C/C=C2/C(=O)O[C@H](C/C(C)=C\C(=O)[C@@H](O)CC(=O)C1)[C@H]2O [GYROSANOLIDE B] | > 20 µg/mL | inactive | > 20 µg/mL | – | 18.6% | > 20 µg/mL | > 50 µg/mL
C=C(C)[C@H]1C/C=C2/C(=O)O[C@H](C/C(C)=C/C(=O)[C@H](OC)CC(=O)C1)[C@H]2O [GYROSANOLIDE C] | > 20 µg/mL | inactive | > 20 µg/mL | – | 10.6% | > 20 µg/mL | > 50 µg/mL
C=C(C)[C@H]1CCC2=C[C@@H](C/C(C)=C/C(=O)[C@H](O)CC(=O)C1)OC2=O [GYROSANOLIDE D] | > 20 µg/mL | – | > 20 µg/mL | – | – | > 20 µg/mL | > 50 µg/mL
C=C(C)[C@H]1CCC2=C[C@H](C[C@@]3(C)CC(=O)[C@@H](CC(=O)C1)O3)OC2=O [GYROSANOLIDE E] | > 20 µg/mL | – | > 20 µg/mL | – | – | > 20 µg/mL | > 50 µg/mL
C=C(C)[C@@H]1CC(=O)C[C@@H]2O[C@](C)(CC2=O)C[C@@H]2C=C(C(=O)O2)[C@@H](O)C1 [GYROSANOLIDE F] | > 20 µg/mL | – | > 20 µg/mL | – | – | > 20 µg/mL | > 50 µg/mL
CO[C@H](C(=O)[C@@H](O)[C@@H](C)O)[C@@H]1Cc2cc3cc(O[C@H]4C[C@@H](O[C@@H]5C[C@@H](O)[C@H](O)[C@@H](C)O5)[C@H](O)[C@@H](C)O4)c(C)c(O)c3c(O)c2C(=O)[C@H]1O[C@H]1C[C@@H](O[C@@H]2C[C@@H](O)[C@@H](O[C@@H]3C[C@](C)(O)[C@H](O)[C@@H](C)O3)[C@@H](C)O2)[C@H](O)[C@@H](C)O1 [PLICAMYCIN] | 0.07 µg/mL (≈ 0.0645 µM) | – | 0.06 µg/mL (≈ 0.0553 µM) | – | – | 0.08 µg/mL (≈ 0.0737 µM) | –
C=C(C)[C@@H]1CC(=O)CC2=C(C1)[C@@H]1C(=O)O[C@@H]3C[C@](C)(O)[C@H](C2=O)[C@H]13 [SCABROLIDE A] | > 20 µg/mL | – | > 20 µg/mL | – | – | > 20 µg/mL | > 50 µg/mL
C=C(C)[C@@H]1CC(=O)CC2=C(C1)[C@@H]1C(=O)O[C@@H]3CC(C)=C(C2=O)[C@H]13 [YONAROLIDE] | > 20 µg/mL | – | > 20 µg/mL | – | – | > 20 µg/mL | > 50 µg/mL
